Measurements taken from publication PMC5269458 (Metallomics : integrated biometal science, 2017).
In brackets after ≈: the same amount, converted by molar mass. Like-named read-outs stand apart in the source and are kept apart here. Marks after values point to notes of the source that are not given here. Each block holds one molecule with its values, some of them ahead of it.

Legend:
[1] = test system: wild-type C. neoformans H99; test: Growth inhibition; assay type: cell-based, Cryptococcus neoformans; details: for Minimum inhibitory concentration (MIC) / MIC: 30 °C; for growth compared to no treatment at 48 h: 100 μM compound, no supplemental Cu; for effect of supplemental Cu on the growth inhibition by the compound: 1 mM Cu, high compound concentration (100 μM; CQ 50 μM); for effect of added Ag(I) on MIC: 10 μM supplemental Ag(I); for effect of added Cu(II) on MIC: 10 μM supplemental Cu(II); for effect of added Fe(III) on MIC: 10 μM supplemental Fe(III); for effect of added Zn(II) on MIC: 10 μM supplemental Zn(II); for MIC: Cryptococcus neoformans, read-out: Minimum inhibitory concentration (MIC), supplemental [Cu] 1 mM (CuSO4)
Conditional Cu [2] = assay type: binding
[3] = Calcein competition assay for Cu; assay type: binding; details: 100 μM compound; HEPES pH 7.4 and SC medium pH 4.5
[4] = pH 7.4; ref Smith, R. M.; Martell, A. E.; Motekaitis, R. J, 2007; cited from earlier work
WT C. neoformans [5] = details: with 10 μM Cu; cited from earlier work
[6] = test system: ctr1Δctr4Δ mutant strain of C. neoformans; details: YPEG medium; cited from earlier work
[7] = test system: ctr1Δctr4Δ mutant strain of C. neoformans; test: Growth recovery of Cu-import deficient mutant in YPEG medium; assay type: cell-based, Cryptococcus neoformans; details: YPEG medium without supplemental Cu, micromolar compound, 48 h
Conditional Cu [8] = assay type: binding; details: for competition for Cu(I) with BCA or ferrozine: pH 7.4, anaerobic
[9] = test system: C. neoformans wild type, H99 cells; assay type: cell-based, Cryptococcus neoformans; details: SC medium; for cellular metal content compared to the other conditions: 10 μM ligand
[10] = cited from earlier work
Stoichiometry with Cu [11] = assay type: binding; details: 5% DMSO in universal buffer, pH 7.4
How it was run: (§1)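 Ligand–Cu mixtures were made in 5% DMSO in Britton–Robinson universal buffer, pH 7.4. Total metal plus ligand concentration was held constant while the Cu mole fraction was varied from 0.1 to 1.0, and samples were read by UV-vis. Ligand stocks were 100 mM in DMSO. For Cu(I), the buffer (0.04 M […], H3PO4, CH3CO2H) was deoxygenated, samples were prepared and measured anaerobically in a glove box, and stock concentration was set by BCA titration at 562 nm.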

Stoichiometry with Cu [12] = assay type: binding; details: 5% DMSO in universal buffer, pH 7.4, anaerobic
How it was run: as §1

WT C. neoformans [13] = test: Fungicidal assay; assay type: cell-based, Cryptococcus neoformans; details: 24 h in liquid culture, PyS 3 μM
[14] = no supplemental Cu ([Cu] 0 mM), SC medium, 48 h
[15] = conditional, universal buffer pH 7.4, competition with PAR
[16] = negative log of free [Cu] at pH 7.4, total ligand 10 μM, total Cu 1 μM
[17] = 10 μM ligand co-incubated with 10 μM CuSO4, 1 h
[18] = supplemental [Cu] 1 mM (CuSO4), SC medium, 48 h
[19] = supplemental [Cu] 0.01 mM (CuSO4), SC medium, 48 h
[20] = conditional, universal buffer pH 7.4, competition with BCA
[21] = with 10 μM CuSO4, ThM above 6 μM

Minimum inhibitory concentration (MIC) [1, 14]: higher than 100 μM
Structure (SMILES): Cc1cc(-c2ccc(S(=O)(=O)O)cc2)c2ccc3c(-c4ccc(S(=O)(=O)O)cc4)cc(C)nc3c2n1 [BCS, bathocuproine disulfonic acid]

Structure (SMILES): O=C(N/N=C/c1ccccc1O)c1ccncc1 [SIH, salicylaldehyde isonicotinoyl hydrazine]
Minimum inhibitory concentration (MIC) [1, 14]: higher than 100 μM | growth with compound in combination with Cu ([1]; with 1 mM Cu, SC medium, 48 h): inhibited growth slightly

Structure (SMILES): [SH-].[SH-].[S]=[Mo]=[S] [TTM, tetrathiomolybdate]
growth compared to no treatment at 48 h ([1]; SC medium): decrease in growth | effect of supplemental Cu on the growth inhibition by the compound [1]: reversed | Minimum inhibitory concentration (MIC) [1, 14]: higher than 100 μM

Structure (SMILES): Oc1cccc2cccnc12 [Compound 8HQ, 8-hydroxyquinoline]
effect of added Ag(I) on MIC ([1]; 48 h): no effect | effect of added Cu(II) on MIC ([1]; 48 h): significant decrease | effect of added Fe(III) on MIC ([1]; 48 h): did not significantly affect | effect of added Zn(II) on MIC ([1]; 48 h): did not significantly affect | MIC ([1]; 48 h, SC medium, 48 h): 6 µM (≈ 0.871 µg/mL) | Minimum inhibitory concentration (MIC) [1, 14]: >100 µM | pCu(II) (Conditional Cu [2]; pH 7.4): 18.7 | competition with calcein for Cu(II) [3]: largest pH dependence | Cu(II) log KML2 [4]: 22.9 ± 0.1 ^a | fungicidal activity (viable fungi) (WT C. neoformans [5]): absence of detectable viable fungi | restoration of growth of ctr1Δctr4Δ mutant [6]: recover growth

Structure (SMILES): Cc1occc(=O)c1O [Mal, maltol]
restoration of growth of ctr1Δctr4Δ mutant [7]: unable to restore growth | Cu(II) log KML2 (Conditional Cu [2]; [15]): 12.2 ± 0.3 | pCu(II) (Conditional Cu [2]; [16]): 8.0 | competition for Cu(I) with BCA or ferrozine (Conditional Cu [8]): did not compete | cell-associated Cu, Fe and Zn content [9, 17]: did not dramatically alter cellular metal content

Structure (SMILES): O=C(O)c1ccc(-n2nc(-c3ccccc3O)nc2-c2ccccc2O)cc1 [deferasirox]
growth compared to no treatment at 48 h ([1]; SC medium): decrease in growth | effect of supplemental Cu on the growth inhibition by the compound [1]: reversed

Structure (SMILES): Cc1c(O)c(=O)ccn1C [Dfp, deferiprone]
Minimum inhibitory concentration (MIC) [1, 18]: >100 µM | restoration of growth of ctr1Δctr4Δ mutant [7]: unable to restore growth | Cu(II) log KML2 (Conditional Cu [2]; [15]): 15.3 ± 0.3 | pCu(II) (Conditional Cu [2]; [16]): 11.1 | competition for Cu(I) with BCA or ferrozine (Conditional Cu [8]): did not compete | cell-associated Cu, Fe and Zn content [9, 17]: did not dramatically alter cellular metal content | cellular metal content compared to the other conditions ([9]; 1 h): decreased cellular metal content

Structure (SMILES): O=S(=O)([O-])c1ccc(-c2nnc(-c3ccccn3)nc2-c2ccc(S(=O)(=O)[O-])cc2)cc1.[Na+].[Na+] [ferrozine]
log KFz2Cu ([10]; Cu(I) complex): 15.1

Structure (SMILES): Cc1c(O)c(=S)ccn1C [ThDfp]
growth compared to no treatment at 48 h ([1]; SC medium): decrease in growth | effect of supplemental Cu on the growth inhibition by the compound [1]: reversed | Minimum inhibitory concentration (MIC) [1, 14]: >100 µM | Minimum inhibitory concentration (MIC) [1, 19]: >100 µM | Minimum inhibitory concentration (MIC) [1, 18]: >100 µM | restoration of growth of ctr1Δctr4Δ mutant [7]: unable to restore growth | Cu(II) log KML2 (Conditional Cu [2]; [15]): ≥20 ^b | pCu(II) (Conditional Cu [2]; [16]): ≥15 | Cu(I) log KML2 (Conditional Cu [8]; [20]): 16.4 ± 0.2 | pCu(I) (Conditional Cu [8]; [16]): 12.2 | competition with calcein for Cu(II) [3]: able to compete effectively for Cu(II) at both pH values | cell-associated Cu, Fe and Zn content [9, 17]: did not dramatically alter cellular metal content | cellular metal content compared to the other conditions ([9]; 1 h): decreased cellular metal content | stoichiometry with Cu(II) (Stoichiometry with Cu [11]): 2L:1Cu(II) | stoichiometry with Cu(I) (Stoichiometry with Cu [12]): Bis complexes

Structure (SMILES): Cc1occc(=S)c1O [ThM, thiomaltol]
effect of added Ag(I) on MIC ([1]; 48 h): no effect | effect of added Cu(II) on MIC ([1]; 48 h): significant decrease | effect of added Fe(III) on MIC ([1]; 48 h): did not significantly affect | effect of added Zn(II) on MIC ([1]; 48 h): did not significantly affect | Minimum inhibitory concentration (MIC) [1, 14]: >100 µM | MIC in the presence of added Cu ([1]; range over low (10 μM) and high (1 mM) supplemental Cu, SC medium, 48 h): 6 to 25 µM | Minimum inhibitory concentration (MIC) [1, 19]: 6 µM (≈ 0.853 µg/mL) | Minimum inhibitory concentration (MIC) [1, 18]: 25 µM (≈ 3.55 µg/mL) | fungicidal or fungistatic activity (CFU) (WT C. neoformans [13]; [21]): fungicidal | fungicidal or fungistatic activity (CFU) (WT C. neoformans [13]; without Cu, ThM 100 μM): fungistatic | restoration of growth of ctr1Δctr4Δ mutant [7]: restored to near wild type levels | Cu(II) log KML2 (Conditional Cu [2]; [15]): ≥20 ^b | pCu(II) (Conditional Cu [2]; [16]): ≥15 | Cu(I) log KML2 (Conditional Cu [8]; [20]): 16.4 ± 0.1 | pCu(I) (Conditional Cu [8]; [16]): 12.2 | competition with calcein for Cu(II) [3]: able to compete effectively for Cu(II) at both pH values | cell-associated Cu, Fe and Zn content ([9]; 10 μM ligand alone, 1 h): Metal accumulation did not occur | cell-associated Cu, Fe and Zn content [9, 17]: hyper accumulation of Cu, Zn, and Fe | stoichiometry with Cu(I) (Stoichiometry with Cu [12]): Bis complexes

Structure (SMILES): O=C(O)c1cc(-c2cc(C(=O)O)c3ccccc3n2)nc2ccccc12.O=C(O)c1cc(-c2cc(C(=O)O)c3ccccc3n2)nc2ccccc12.[Cu+] [[Cu^I(BCA)2]^3−]
Log K ([10]; constant in fitting model, universal buffer pH 7.4 with 5% DMSO): 17.7[45]

Structure (SMILES): [O-][n+]1ccccc1S [PyS, pyrithione]
effect of added Ag(I) on MIC ([1]; 48 h): significantly lowered | effect of added Cu(II) on MIC ([1]; 48 h): significant decrease | effect of added Fe(III) on MIC ([1]; 48 h): did not significantly affect | effect of added Zn(II) on MIC ([1]; 48 h): did not significantly affect | MIC ([1]; 48 h, SC medium, 48 h): 6 µM (≈ 0.763 µg/mL) | fungicidal or fungistatic activity (CFU) (WT C. neoformans [13]; [21]): fungicidal | fungicidal or fungistatic activity (CFU) (WT C. neoformans [13]; without Cu, ThM 100 μM): fungicidal | restoration of growth of ctr1Δctr4Δ mutant [7]: restored to near wild type levels | Cu(II) log KML2 (Conditional Cu [2]; pH 7.4): ≥20 ^b | pCu(II) (Conditional Cu [2]; pH 7.4): ≥15 | Cu(I) log KML2 (Conditional Cu [8]; pH 7.4): 17.1 ± 0.2 | pCu(I) (Conditional Cu [8]; pH 7.4): 12.9 | competition with calcein for Cu(II) [3]: able to compete effectively for Cu(II) at both pH values | cell-associated Cu, Fe and Zn content ([9]; 10 μM ligand alone, 1 h): Metal accumulation did not occur | cell-associated Cu, Fe and Zn content [9, 17]: hyper accumulation of Cu, Zn, and Fe | stoichiometry with Cu(II) (Stoichiometry with Cu [11]): 2L:1Cu(II) | stoichiometry with Cu(I) (Stoichiometry with Cu [12]): Bis complexes

Structure (SMILES): CCN(CC)C(=S)SSC(=S)N(CC)CC [DSF, disulfiram]
MIC ([1]; 48 h, SC medium, 48 h): 6 µM (≈ 1.78 µg/mL) | restoration of growth of ctr1Δctr4Δ mutant [7]: restored to near wild type levels

Structure (SMILES): Oc1c(I)cc(Cl)c2cccnc12 [CQ, clioquinol]
effect of supplemental Cu on the growth inhibition by the compound [1]: completely abrogated | MIC ([1]; 48 h, SC medium, 48 h): > 50 µM | restoration of growth of ctr1Δctr4Δ mutant [7]: unable to restore growth

Structure (SMILES): O=C(O)CN(CCN(CC(=O)O)CC(=O)O)CC(=O)O [EDTA, ethylenediamine tetraacetic acid]
growth compared to no treatment at 48 h ([1]; SC medium): decrease in growth | effect of supplemental Cu on the growth inhibition by the compound [1]: reversed
